Results as given in the RNAGym collection of RNA variant scans (doi:10.1126/science.aae0568).
Fewer inactive variants are shown than the library holds.

B1: tRNA (parent)
chain: GUUCCGUUGGCGUAAUGGUAACGCGUCUCCCUCCUAAGGAGAAGACUGCGGGUUCGAGUCCCGUACGGAACG

Variants of: B1
Assay: yeast fitness relative to wild type (ratio to wild type); higher = fitter; tRNA-Arg(CCU), competitive growth, 37 C, YPD
Outline: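 The tRNA-Arg(CCU) gene variants were made by chemical synthesis with a 3% per-site mutation rate at 69 sites and inserted at the native genomic locus of Saccharomyces cerevisiae. After pooling, the strains were competed in YPD at 37°C for 24 hours in six parallel replicates. Gene amplicons from the start population and each end population were read by 100-nucleotide paired-end sequencing, and Darwinian fitness relative to wild type was taken from genotype frequency changes. Genotypes needed ≥ 100 starting reads, and estimates < 0.5 were set to 0.5.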

Going from GUUCCGUUGGCGUAAUGGUAACGCGGCUCCUUCCUAAGGAGAAGACUGCGGGUUCGAGUCCCGUACGCAACG to GUUCCGUUGGCGUAAUGGUAACGCGUCUCCCUCGUAAGGAGAAGACUGUGGGUUCGAGUCCCGUACGGAACG, the yeast fitness rises from 0.636 to 0.708.

GUUCCGUUGCCGUAAUGGUAACGCGUCUCCCUCCUAAGGAGAAGACUGAGGGUUAGAGUCCUGUAUGGAACG and GUUCCGUUGGUGUUAUGGUAACGCGUCUCCCUCCUAAGGGGCAGACUGCGGGUUCGAGUCCCGUACGGAACG cannot be ordered by yeast fitness: at most 0.5 for the first, at most 0.5 for the second.

Compared with GUUCCGUUGGCGUAAUGGUAUCGCGUCACCCUCCGAAGGAGAAGACUGCGGGUUCGAAUCCGGUACGGAACG, GUUGCGUUGGCGUAAUGGUAACGCGUCUCCCUCCUAAGGAGAAGACUGCGGGUUCGAGUCCCGUACGGCACG is higher in yeast fitness: at most 0.5 for the first, 0.878 for the second.

Compared with GUUCGCUUGGCGUAAUGGUAACGCGUCUCCCUCCUAAGGAGAAGACUACGGGUUCGAGUCCCGUACGGAACG, GUUCCGUUGGCGUAAUGGUCACGCGUCUCCCUCCUAAGGAGAAGACUGCGGGUUCGAGUCCCGUACGGAUCG is higher in yeast fitness: 1.06 for the first, 1.12 for the second.

Going from GUUCCAUUCGCGUAAUGGUAACGCGUCUCCCCCCUGAGGAGAAGACUGCGGGUUCGAGUCCCGUACGGAACG to GUUCCGUUGGCGUAAUGGUAACCCGUCUCCAUCCUAAGGAGAAGACUGGGGGUUAGAGUCCCGUACGGAACG, the yeast fitness rises from at most 0.5 to 0.534.

GUUCCGUUGGCGUAAUGGUAACGCGUGUCCUUCGUAGGGAGAAGACUGCGGGUUCGAGUCCCGUCCGGAACG and GUUCCGUUGGCGUAAUGGUGACGCGUCUCCCUCCUAAGGAGAAGACUGCGGGUUCGAGUACCGAAUGGAACG cannot be ordered by yeast fitness: at most 0.5 for the first, at most 0.5 for the second.

Compared with GUUCCGUUGGCGUAAUGGUAAUGCGUGGCCCGCCUAAGGAGAAGGCUGCGGGUUCGAGUCCCGUACGGAACG, GUUCGGUUGGCGUAAUGGUAACGCGUCUCCCUCCUAAGGAGAAGACAGCGGGUUCGAGUCCCGUACGGAACG is higher in yeast fitness: at most 0.5 for the first, 0.731 for the second.

First: GUUCCGUAGGCGUAAUGGGAAUGCGUCUCCCUCCUAAGGAGAAGACUGCGGGUUCGAAUCCCGUACGGAACG
Second: GUUCCGCUGGCGUAAUGGUAACGCGUGUCCCUCCUAAGGAGAAGACUGCGGGUUCGAGUCCCGUACGGAACG
The yeast fitness of the first is lower: 0.568 for the first, 0.696 for the second.

Going from GUUCCGUUGGCGUAAUGGUAACGCGUUUCCCACCUAAGGAGAAGACUGCGGAUUCGAGUCCCGUAUCGAACG to GUUCCGUUGGCGUAAUGGUAACGCGUCUCCCGCUUAAGGAGAAGACUGCGGGUUCGGGUCCCGUACGGAACG, the yeast fitness rises from at most 0.5 to 0.561.

Compared with GUUCCGUUGGCGUAAUGGUACCGCGUCUCCCUCCUAAGGAGAAGCCUGUGGGUUCGAGUCCCGUACGGAACG, GUUACGUUGGCGUAAUGGUAACGCGCCUCCCUCCUAAGGAGAAGACUGCGGGUUCGAGUCCCGUACGGAACG is higher in yeast fitness: 0.582 for the first, 0.972 for the second.

First: GUGCCGUUGGCGUAAUGGUAACGAGUCUCCCUCCUAAGGAGAAGACUGCGGGUUCGAAUCCCGUACGGAACG
Second: GUUCCGUUGGCAUAAUGGUAACGCGACUCCCUCCUAAGGAGAAGAUUGCGGGUUCGAGUCCCGUACGGAACG
The yeast fitness of the first is lower: at most 0.5 for the first, 0.543 for the second.

First: GUUCCGUUGGCGUAAUGGUAACGCGUCUCCCUCCUAAGGCGAAGAGUGCGGGUUCGAGUCCCGUACGGAACG
Second: GUUCCGUUGGCGUAAUGGUAACGCGUCUCCCUCCUAAGGAGGACACUGCGGGUUCGAGACCCGUACGGAACG
The yeast fitness of the first is higher: 0.975 for the first, 0.537 for the second.

Going from GUUCCGUUGGCGUCAUGGUAACGCGUCUCCCUCCUAAGGAGAAGAAUGCGGGUUCGAGUCCCGUACGGAACG to GUUCCGUUGGCGUACUGGUAACGCGUGUCCCUCCUAAGGAGAAGACUGCGGGUUCGAGUCCCGUACGGAACG, the yeast fitness falls from 0.641 to 0.571.

Compared with GUUCCGUUGGCGUAAUGCUAAAGCGUCUCCCCCCUAAGGAGAAGCUUGCGGGUUCGAGUCCCGUCCGGAACG, GUACCGUUGGCGUAAUGGUAACGCGUCUCCCUCCUAAGGAGAAGACUGCGAGUUCGAGUCCCGUGCGGUACG is higher in yeast fitness: at most 0.5 for the first, 1.03 for the second.

Going from GUUCCGUUGGCGUAAUGGUAACGCGUCUCCCUCCUAAGGAGAAGACUCCGGGUUCGAGUCCCGUACGGUACG to GUUCCGUUGGCGUUAUGGUAACGCGUCUCCUUCCUAAGGAGAAGACUGCGAGUUCGAGUCCCCUACGGAACG, the yeast fitness falls from 0.95 to at most 0.5.

GUUCCGUUGGCGCAAUGGUAACGCGUCUCCCUCUUAAGGAGAAGACUCCGGGUUCGAGUCUCGUACAGAACG and GUUCCGUUGGCGUAAUGGUAACGCGUCCCCCUCCUAAGGAGAAGACUGCGGGUGCGCGUCCUGUACGGAACG cannot be ordered by yeast fitness: at most 0.5 for the first, at most 0.5 for the second.

GUUCUGUUGGAGUAAUGGUAACGCGUCUCCUUCUUAAGGAGAAGACUGCGGGUUCGAGUCCCGUACGGAACG and GUUCCGUUGGCGUAAUGGUAACGGGUCUCCCUCCUAAGGAGAAGACUGCGGGUUUGAGUCCCGUACCGAACG cannot be ordered by yeast fitness: at most 0.5 for the first, at most 0.5 for the second.

Compared with GUUCCGUUGGCGUAAUGGUAACGCGUCUCCCUCCUAAGGAGAAGACUGCGGGUUCGAAUCCCGUACGAAACG, GUUCCGUUGGCAUAAUGGUAACGCGUCUCCCUACUAAGGAGAAGACUGCGGGUGCGAGUCCCGUACGGACCG is lower in yeast fitness: 0.899 for the first, 0.541 for the second.

Going from GUUCCGUUGGCGUAAUGGUAACGUGUCUCCAUCCUAAGGAGAAGACUGCGGGUCCGUGUCCCGUACGGAACG to GUUCCGUUGGCGUAAUGGUAACGCGUCUCGCUCCUAAGGAGAAAACUGCGGGUUCGAGUCCCAUACGGAACG, the yeast fitness falls from 0.547 to at most 0.5.

Going from GUUCCGGUGGCGUAAUGGUAACGCGUCUCCUUCCUAAGGAGAAGACUGCGGGUUCGAGUCCCGUACGGAACG to GUUCCGUUGGCCUAAUGGUGACGCGUCUCCCUCUUAAGGAGAAGACUGGGGGUUCGAGUCCCGUACGGAACG, the yeast fitness falls from 0.98 to 0.711.

GUUCAGUUGGCGUAGUGCUAACGCGUCUACCUCCUAAGGAGAAGACUGCGGGUACGAGUCCCGUACGGAACG and GUUCUGUUGGCGUAAGGGUAACGCGUCUCCCUCCUAAGGAGAAGACUGCGGGUUCGAGUCCCGUGUGGAACG cannot be ordered by yeast fitness: at most 0.5 for the first, at most 0.5 for the second.

Going from GUUGCGUUGGAGUAAUGGUAACGCGUCUCCCUCCAAAGGAGAAGACUGUGGGUUCGAGGCCCGUACUGAACG to GUUCCAUUGGCGUAAUGGAAACGCGUCUCCCUCCUAAGGAGAAGACUGCGGGUUCGAGUCCCGUACGGAACG, the yeast fitness rises from 0.554 to 0.973.

Going from GUUCUGUUGGAGCAAUGGUAACGGGUCUCGCUCCUAAGGAGAAGAUUGCGGGUUCGAGUCCCGUACGGAACG to GUUCCGUUGGUGUAAUGGUAACGCGUCUCCCUCCUAAGGAGAAGCCUGCGGGUUCGAGCCCCGUACGGAACG, the yeast fitness falls from 0.629 to at most 0.5.

Compared with GUUCCGUUGGUGUAAUGGUAAUGCGUCUCCCUCCUAAAGAGAAGACUGCGGGUCCGAGUCCCGUACGGAACG, GUUCCGUUGGCGUAAUGGGUACGCGUGUCCCUCCUAAGGAGAAGACUGCGGGUUCGAAUCCCGUACGGAACG is higher in yeast fitness: at most 0.5 for the first, 0.527 for the second.

Compared with GUUCCGUUGACGCAAUGGUAACGCGUCUCCGUCCUAAGGAGAAGACUGCGGGUUCGCGUCCCGUACGGAACG, GUUCCGUUGGCGUAGUGGUAACGCGUCUCCCUCCUAAGGAGCAGACUGAGGGUUCGAGUCCCGUACGGAACG is lower in yeast fitness: 0.587 for the first, 0.527 for the second.

First: GUUCCGUUGGCGUGAUGGGAACGCGUGUCCCUCAUAAGGAGUAGACUGCGGGUUCGAGUCCCGUACGGAACG
Second: GUUCCGUUGGCGUAAUGGUCACGCGUCUCCCUCCUAAGGAGCAGACUACGGGUUCGAGUCCCGUACGGAACG
The yeast fitness of the first is lower: at most 0.5 for the first, 0.591 for the second.

First: GUUCCAUUGGCGUAAUGGUAACGCGUCUCCCUCCUAAGGAGAAGACUGCGCGUUCGGGUCUCGUCCGGAACG
Second: GUCCCGUUGGCGUAAUGGUGACGCGUCUCCCUCCUAAGGAGAAGACUGCGGGUUCGAGCCCCGUACGGCACG
The yeast fitness of the first is lower: at most 0.5 for the first, 0.79 for the second.

Compared with GUUCCGUUAGCGAAAUGGUAACGCGUCUCCCUCCUAAGGAGAAGACUGCGGGUUCGAGUCCCGUACGGUACG, GUUCCGUUGGCGUAAUGGUAACGCGUCUCCCUCCUAAGGGGAAGACUGCGGAUUCUAGUCCCGUACGGAACG is lower in yeast fitness: 0.811 for the first, at most 0.5 for the second.

Compared with GUUCCGUUGGCGUAAUGGUAACGCGUCUCCCUCGUACGGAGAAGACUGCGGGUUCAAGUCCCGUACGGAACG, GUUCCGUUGGCGUAAUGGUUACGCGUCUCCCUCCUAAGGAGAAGACUGCGGGUUCGAGUCCCGUCCGGAACG is higher in yeast fitness: 0.527 for the first, 0.823 for the second.

First: GUUCCGUUGGCGUAAUGGUAGCGCGUUUCCCUCCUAAGGAGAAGACUGCGGGUUCGAGUCCCGUACGGCACG
Second: GUUCCGUUGGCGUAAUGGUAAGGCGUCUCCCUCCUAAGGAGAAGACUGCGGGUUCGAGUGCCGUAAGGAACG
The yeast fitness of the first is higher: 0.781 for the first, at most 0.5 for the second.

Going from GGUCCGUUGGCGUAAUGGUAACGCGUCUCCGUCCUAAGGAGAAGACUGCGGGUUCGUGUACCGUACGGAACG to GUUCCGUUGGCGUAAUGGUCAUGCGUCUCCCUCCUAAGGAGAUGACUGCGGGUUCGAGUCCCGUACGGAACG, the yeast fitness rises from at most 0.5 to 0.584.

Going from GUUCCGUUGGCGUAAUGGAAACCCGUCUCACUCCUGAGGAGAAGACUGCGGGUUCGAGUUCCGUACGGAACG to GUUCUGUUGGCGUAAUGGUAACGCGUCUCCCUCCUAAGGAGAAGACUACGGGUUCGAGUCCCGUACGGAACG, the yeast fitness rises from at most 0.5 to 0.891.

Going from GUUCCGUUGGCGUAAUGGGAACGCGUCUUCCUCCUAAGGAGAAGACUGCGGGUUCGAGUCCCGUACGGAACG to GUUCCGUUGGCGUAAUGGUAACGCCUCUCCCUCCUAAGCAGAAGACUGCGGCUUCGACUCCCGUACGGAACG, the yeast fitness falls from 0.795 to at most 0.5.

First: GUUCCGUUGGCGUAAUGGUACCGCGUCUCCCUCCUAAGGAGAAGAUUGCGGGUUCGAGUCCCGUACAGAACG
Second: GUUCCGUUGGCGUAAUGGUAACGCGCCUACCUCCUCAGGAGAAGACUGCGGGUUCGAGUCCCGUACGGAACG
The yeast fitness of the first is higher: 0.619 for the first, at most 0.5 for the second.

First: GUUCCGUUGGCGUAAUGGUAACGCCUCUCCCUCCUAAGGAGAAGACUGCGAGUUCGAGUCCCGUGCGGAACG
Second: GUUCCGUCGGCGUAAUGGUAACGUGUCUCCCUCCUAAGGAGAAGUCUGCGGGUUCGAGUCCCGUACGGAACG
The yeast fitness of the first is higher: 0.742 for the first, 0.608 for the second.

Going from GUCUCGUUGGCGUAAUGGUAACGCGUCUCCCUCCUAAGGAGAAGACUGCGGGUUCGAGUCCCGUACGGAACG to GUUCCGUUGGCGUAAUGGUAACGCGUCUCCCUCCUAAGGAGAAAACUGUGGGUUCGAGUCCAGUACCGAACG, the yeast fitness falls from 1.01 to at most 0.5.

First: GUAUCGUAGACGUAAUGGUAGCGCGUCUCCCUCCUAAGGAGAAGACUGGGGGUUCGGGUCCCGUACUGAACG
Second: GUUCCGCUGGCGUAAUGGUACCGCGUUUCCCUCCUAAGGAGAAGACUGCGGGUUCGAGUCCCGUACGGAACG
The yeast fitness of the first is higher: 0.655 for the first, at most 0.5 for the second.

In the case of GUACCGUUGGCGUAAUGGUAACGCGGCUCCCUCCUAAGGAGAAGACUGCGGGUUCGAGUCCCGUAUGGAACG, the yeast fitness is reported as at most 0.5.
